From PubChem
procasp3 activ – activators of human procaspase-3 | P42574 | recombinant procaspase-3 D3A, Ac-DEVD-pNA absorbance 405 nm | activation, % at 8.5 µM | 330,000 tested, 0.11% active | AID 463141;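 active = activation above the mean of all tested compounds plus 3 SD, cut at about 21% in these data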;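 note: 0% = DMSO alone and 100% = DMSO wells spiked with extra 5 µM PC-3 D3A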
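assay system = Procaspase-3 D3A mutant | signal = absorbance at 405 nm, 0 and 120 min | times = 1 h preincubation plus 2 h reaction at 25 °C | repeats = single replicate | read-out = % activation between DMSO and enzyme-spiked controls | medium = Zinc-free HEPES saline buffer with Triton X-100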
Neddyl block – cullin neddylation inhibition; calls only at 25 µM; TR-FRET cullin neddylation, biochemical; AID 651699; 360,000 tested, 0.58% active; in the data active = inhibition above about 36%
proCasp7 act – activates human procaspase-7, counter-screen for procaspase-3 activators | AID 463210 | activation, % at 8.5 µM | P55210 | 330,000 tested, 0.093% active | recombinant procaspase-7, Ac-DEVD-pNA absorbance 405 nm; D23A/D198A/D206A triple mutant, cannot self-cleave; scale: DMSO 0, 5 µM enzyme 100;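 active = percent activation above the screen-wide mean plus 3 SD, cut at about 25% in these data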
Target sequence (P55210 whole entry D23A/D198A/D206A): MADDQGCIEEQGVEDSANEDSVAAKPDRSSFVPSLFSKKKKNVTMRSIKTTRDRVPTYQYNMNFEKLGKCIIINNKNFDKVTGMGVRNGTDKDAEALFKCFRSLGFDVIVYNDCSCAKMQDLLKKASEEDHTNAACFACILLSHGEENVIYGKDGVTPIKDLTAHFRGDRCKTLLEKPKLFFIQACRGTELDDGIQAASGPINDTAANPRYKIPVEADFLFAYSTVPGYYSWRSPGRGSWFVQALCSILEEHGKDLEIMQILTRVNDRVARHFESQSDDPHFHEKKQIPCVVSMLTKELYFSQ
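buffer or medium = Zinc-free HEPES/NaCl buffer, pH 7.4 | material = Procaspase-7 triple mutant (PC-7 D3A) | input = 2 µM procaspase-7 mutant as dispensed | signal = Epi-absorbance of released pNA at 405 nm, two timepoints | timing = 1 h preincubation, 2 h reaction | replicates = singlicate compound testing | evaluation = % activation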
proKLK7 act – activates the human kallikrein-7 zymogen. activation, % at 7 µM. 370,000 tested, 0.9% active. AID 652039. purified proKLK7, EDANS-DABCYL substrate fluorescence; 100% is mature enzyme control, 0% vehicle;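 active = activation above the mean of all tested compounds plus 3 SD, computed per campaign excluding outliers beyond control limits, cut at about 13% in these data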
Target sequence (P49862 whole entry, looked up): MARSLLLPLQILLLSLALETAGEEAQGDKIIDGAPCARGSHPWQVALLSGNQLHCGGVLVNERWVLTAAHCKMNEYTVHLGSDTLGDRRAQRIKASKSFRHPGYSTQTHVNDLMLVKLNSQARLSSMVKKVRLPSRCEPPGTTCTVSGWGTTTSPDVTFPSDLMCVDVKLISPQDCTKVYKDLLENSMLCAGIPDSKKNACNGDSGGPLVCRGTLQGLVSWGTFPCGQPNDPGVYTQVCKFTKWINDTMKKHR
KLK7 act conf – confirmation of human kallikrein-7 zymogen activators; shares compounds with proKLK7 act; purified proKLK7, EDANS-DABCYL substrate fluorescence; scaled: vehicle 0, mature enzyme 100; activation, % at 7 µM; 3,200 tested, 68% active; AID 686949;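 active = activation, as change over the incubation, above the mean of all tested compounds plus 3 SD, cut at about 13% in these data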
EDANS-DABCYL int – fluorescence interference counter-screen for KLK7 activators | shares compounds with proKLK7 act | EDANS-DABCYL substrate fluorescence interference, no enzyme, 4 h; solvent 0%, active enzyme control 100% | activation, % at 7 µM | 3,200 tested, 80% active | AID 686952;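 active = activation above the all-compound mean plus 3 SD, ignoring values outside control-based bounds, cut at about 4.8% in these data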;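 note: value is the 4 h activation minus the activation read at time zero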
K7 EDANS ctr – EDANS fluorescence interference in dose response, no enzyme; shares compounds with proKLK7 act; EDANS-DABCYL peptide fluorescence interference; EC50, µM; 250 tested, 20% active;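 active = compounds that raise the fluorescence signal in this interference counterscreen, with EC50 at or below 10 µM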;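 note: intact quenched peptide substrate alone read at 355 nm excitation and 520 nm emission; signal is fluorescence gain from T0 to T4 after four hours at room temperature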
An asterisk follows results filed as active; i = inactive; . = no result given. The list is not random: actives were taken first. Their share in the collection is about 1.6%.

SMILES	procasp3 activ	Neddyl block	proCasp7 act	proKLK7 act	KLK7 act conf	EDANS-DABCYL int	others
COc1ccc2c3c([nH]c2c1)[C@H]1C[C@H]2[C@H](C[C@@H](O)[C@H](OC)[C@H]2C(=O)O)CN1CC3	5	.	6	40*	8	11*
Cc1cccn2c(=O)c3cc(C(=O)NCCN4CCOCC4)c(=N)n(CCCN4CCOCC4)c3nc12	-8	.	-10	25*	4	8.1*
CC1CN(CC(O)COCc2ccc3c(c2)OCO3)CC(C)O1 (stereo not given)	8	i	16	1	.	.
Cc1nc2c(c3c1[nH]c1ccccc13)C(O)CC(C)(C)C2 (stereo not given)	-19	.	-12	34*	41*	40*
COc1ccc(-c2nn(CCC#N)cc2C(=O)Nc2cccc(C(=O)O)c2)cc1OC	.	i	.	1	.	.
CC1=C(C(=O)OC(C)C)C(c2cccnc2)C2=C(CC(C)(C)CC2=O)N1 (stereo not given)	-8	.	-1	7	.	.
Cc1c(O)cnc2nn(-c3ccccc3)c(=N)n12	.	.	.	40*	17*	17*
Cc1nnsc1-c1nc2ccccc2[nH]1	-1	.	-9	32*	31*	45*
Cc1ccc2c(c1)C(CS(=O)(=O)NCC(C)C)NC2 (stereo not given)	.	.	.	-1	.	.
CCOC(=O)N1CCN(C(=O)CSc2cc(C)nc3c(-c4ccccc4OC)c(C)nn23)CC1	2	i	2	0	.	.
O=C(Nc1cccc(O)c1)c1cc2nc(-c3ccccc3)cc(-c3ccccc3)n2n1	-8	.	-93	96*	-63	-116
CN(C)/C=C1\C=C2C(=O)c3ccccc3N2C1=O	-14	i	-16	14*	72*	66*
Cc1ccc(CN2CCN(Cc3ccccc3C(F)(F)F)CC2)cc1	-3	i	-5	-1	.	.
Clc1ccc2nc(-c3ccc4c(c3)OCO4)cn2c1	4	i	-2	14*	7	7.8*
COC(=O)[C@]12C[C@H](CC(=O)NCc3ccc(OC)c(OC)c3)C(=O)N(CCC3=CCCCC3)C1=C[C@H](C(C)(C)C)O[C@@H]2C	.	.	.	0	.	.
CCOC(=O)COc1ccc2c(c1)C(=O)CC(C)(C)O2	5	.	7	18*	67*	67*
COc1ccc(-c2ccc3c(n2)CCCN3Cc2ccccc2C(F)(F)F)cc1	.	.	.	18*	15*	13*	K7 EDANS ctr=i
Cn1c(=O)oc2cc(S(=O)(=O)N3CCN(C(=O)C4CCCO4)CC3)ccc21 (stereo not given)	.	.	.	1	.	.
CC1(C)CC2CC(C)(CN2C(=O)COC(=O)c2ccccc2C(F)(F)F)C1 (stereo not given)	6	i	3	0	.	.
C=C(C)Cn1c2ccc(NC(=O)NCc3ccc(F)cc3)cc2c(=O)n1C	.	.	.	30*	10	15*
CN1C(=O)C[C@@](C#N)(C(=O)NCC(F)(F)F)[C@H]1c1ccccc1	.	.	.	0	.	.
COc1ccc(C(=O)OC(C)CN2CCOCC2)cc1 (stereo not given)	0	i	24	0	.	.
Cc1ccccc1C(=O)n1ccc2ccc(-c3ccc4ccn(Cc5ccc(C#N)cc5)c4c3)cc21	.	.	.	-5	.	.
CN(C(=O)NC(=O)C1=C(N2CCOCC2)/C(=C/c2ccccc2)CC1)S(C)(=O)=O	-28	.	-45	146*	342*	332*
O=C(O)c1cccc(Nc2nc3ccccc3nc2NS(=O)(=O)c2ccc(F)cc2)c1	-2	i	-3	0	.	.
SMILES	procasp3 activ	Neddyl block	proCasp7 act	proKLK7 act	KLK7 act conf	EDANS-DABCYL int	others
NC(=S)NNc1ccnc2cc(Cl)ccc12	-27	i	-26	16*	20*	21*
COc1ccccc1NC(=O)Cc1nnc(SCC(=O)Nc2nccs2)n1C	8	i	1	0	.	.
CCOC(=O)Nc1ccc2c(c1)[C@]1(CC(=O)N(CC(C)C)C1c1ccccc1)C(=O)N2C (stereo not given in full)	.	.	.	-1	.	.
O=C(O)c1ccc(-c2nc(-c3ccccc3)c(-c3ccccc3)[nH]2)cc1	-8	.	8	46*	79*	81*
COc1ccc(-n2c(SCC(=O)Nc3ccc(Oc4ccccc4)cc3)nnc2-c2ccco2)cc1	.	.	.	0	.	.
CN1CCN(Cc2c(O)c(Cl)cc3c(-c4ccccc4)cc(=O)oc23)CC1	1	.	4	17*	14*	11*
O=C(NC(=S)Nc1ccccn1)c1cncc(Br)c1	8	i	8	7	.	.
CCN(CC)C(=O)c1oc(=O)c2ccccc2c1-c1ccc(C)cc1	.	.	.	0	.	.
CCOC(=O)[C@]12CCCC3=C1N(CCC3)C(=O)[C@@H](CC(=O)N1CCN(C(=O)C3CC3)CC1)C2	.	.	.	0	.	.
O=Cc1c(Cl)nc2ccccn2c1=O	-6	i	1	42*	22*	20*
Cc1c(C(=O)N2CCN(c3ncccn3)CC2)oc2ccc(Cl)cc12	-7	i	-3	1	.	.
Cc1ccc2[nH]c(=O)c(CN(Cc3cccnc3)Cc3nnnn3CC3CCCO3)cc2c1 (stereo not given)	15	i	10	0	.	.
COc1ccc(-c2cc(C(=O)N(C)CC(=O)Nc3ccccc3C(F)(F)F)c3ccccc3n2)cc1OC	.	i	.	14*	2	9.0*
Fc1ccc(-c2c[nH]c(=S)n2Cc2ccccc2)cc1	-16	i	-35	0	.	.
COc1cccc(C2C([N+](=O)[O-])=C(N)Oc3cc(C)oc(=O)c32)c1 (stereo not given)	-2	i	-5	0	.	.
CCCCN(C=O)c1c(CC)nc2ccc(C(=O)N3CCN(c4ccccc4)CC3)cn12	.	i	.	1	.	.
CCNC(=S)NNC(=O)c1cccn(Cc2ccc(Cl)cc2Cl)c1=O	-5	i	-4	32*	31*	47*
COC(=O)C1=CN(CC2CCCO2)C=C(C(=O)OC)C1c1ccsc1 (stereo not given)	-2	.	4	27*	34*	18*	K7 EDANS ctr=>70
CNC(=O)OCc1cccc(COC(=O)NC)n1	-8	i	-5	-1	.	.
CCOc1ccc(S(=O)(=O)N2CCCCC2)cc1NC(=O)CN1C(=O)NC(C)(c2ccc(C)cc2)C1=O (stereo not given)	3	i	1	.	.	.
Nc1ccccc1/C=C/c1ccccc1N	.	.	.	85*	61*	66*
CNC(=S)NNC(=O)c1cccn(Cc2ccc(Cl)c(Cl)c2)c1=O	1	i	-1	21*	31*	34*
O=C1c2ccccc2/C(=C\c2ccc(O[C@@H]3CCCCO3)cc2)N1c1ccccc1	.	.	.	100*	4	15*
COc1cccc(C2Nc3ccc4ccccc4c3C3=C2C(=O)CC(C)(C)C3)c1OCC(=O)O (stereo not given)	-3	.	3	26*	11	5.4*
COC(=O)C1=CN(CC2CCCO2)C=C(C(=O)OC)C1c1cccc(O)c1 (stereo not given)	0	.	1	63*	65*	61*
CCc1sc(C(=O)Nc2cccc(-n3cnnn3)c2)cc1C	4	i	9	0	.	.
